Source: ChEMBL document CHEMBL5104191, “Identification of Novel 2,4,5-Trisubstituted Pyrimidines as Potent Dual Inhibitors of Plasmodial PfGSK3/PfPK6 with Activity against Blood Stage Parasites In Vitro” (J Med Chem, 2022)

What was measured:
[1] = Inhibition of Plasmodium falciparum PK6 measured after 2 hrs by luciferin-based luminescence assay
Plasmodium falciparum [2] = test: Antiplasmodial activity against Plasmodium falciparum 3D7 infected in human erythrocytes assessed as reduction in parasite growth incubated for 72 hrs by SYBR green I fluorescence based assay; type: functional, organism-based; details: 3D7, 72 h
Method in brief: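 P. falciparum 3D7 synchronized by sorbitol at ring stage, set to 2% parasitemia and 2% hematocrit. Compounds dosed at 0–5 μM as 2-fold dilutions in triplicate. Controls were quinacrine 500 nM and 0.5% DMSO. Incubation 72 h at 37 °C in 3% O2/5% CO2/92% N2, then SYBR Green I lysis for 24 h in the dark. Fluorescence ex 485/em 535; normalized to controls; EC50 from dose–response fit.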

HepG2 = test: Cytotoxicity against human HepG2 cells assessed as reduction in cell viability at 2 uM measured after 48 hrs by cell titre glo luminescence assay; type: toxicity, cell-based; details: hepg2, 48 h
Method in brief: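 HepG2 cells in DMEM with 10% FBS, seeded at 4000 cells/well and incubated overnight at 37 °C, 5% CO2. Compound added in quadruplicate with constant DMSO, then 48 h incubation. Viability by CellTiter-Glo luminescence, reported as % viable cells; average of two experiments in quadruplicate.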

[3] = target: T1, Glycogen synthase kinase 3 (Plasmodium falciparum (isolate 3D7)) (UniProt O77344); test: Inhibition of Plasmodium falciparum GSK3 at 1 uM measured after 2 hrs by luciferin-based luminescence assay relative to control; values are per cent of control
T1 sequence (whole entry): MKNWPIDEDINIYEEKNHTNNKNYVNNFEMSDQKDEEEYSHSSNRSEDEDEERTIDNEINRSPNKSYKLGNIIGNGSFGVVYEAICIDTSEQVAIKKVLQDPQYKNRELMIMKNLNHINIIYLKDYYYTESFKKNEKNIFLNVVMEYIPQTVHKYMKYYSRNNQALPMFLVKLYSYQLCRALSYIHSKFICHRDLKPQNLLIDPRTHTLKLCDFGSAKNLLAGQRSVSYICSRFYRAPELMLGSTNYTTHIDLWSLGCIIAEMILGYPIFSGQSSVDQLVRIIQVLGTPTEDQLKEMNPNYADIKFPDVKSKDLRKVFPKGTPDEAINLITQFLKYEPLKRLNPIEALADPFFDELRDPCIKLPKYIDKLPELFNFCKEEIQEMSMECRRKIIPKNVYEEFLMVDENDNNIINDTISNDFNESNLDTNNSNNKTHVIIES

Plasmodium falciparum [4] = test: Antiplasmodial activity against blood stage plasmodium falciparum assessed as inhibition of parasite growth; type: functional, organism-based
Plasmodium falciparum [5] = test: Inhibition of Plasmodium falciparum PK6 at 1 uM measured after 2 hrs by luciferin-based luminescence assay relative to control; values are per cent of control
[6] = Inhibition of Plasmodium falciparum PKG incubated for 30 mins […]
[7] = Kinetic solubility of the compound in PBS buffer at pH 7.4; type: physicochemical

Q: For O=C(c1ccc(Nc2nccc(-c3cc4ccccc4s3)n2)cc1)N1CCC(N2CC[C@H](O)C2)CC1, which IC50 [1] is on record?
A: 0.264 µM

Q: What does the source list for O=C(c1ccc(Nc2ncc(F)c(-c3cc4ccccc4s3)n2)cc1)N1CCC(N2CCCC2)CC1?
A: EC50 (Plasmodium falciparum [2]): 0.607 µM; IC50 [1]: 0.066 µM; cell viability remaining (HepG2): 79%

Q: What does the source list for O=C(c1ccc(Nc2ncc(Cl)c(-c3cc4ccccc4s3)n2)cc1)N1CCC(N2CCCC2)CC1?
A: EC50 (Plasmodium falciparum [2]): 0.991 µM; IC50 [1]: 0.019 µM; cell viability remaining (HepG2): 61%

Q: For Cc1ccc(-c2nc(Nc3ccc(C(=O)N4CCC(N5CCCC5)CC4)cc3)ncc2Cl)s1, which IC50 [1] is on record?
A: 0.014 µM

Q: For O=C(c1ccc(Nc2nccc(-c3ccc(Cl)s3)n2)cc1)N1CCC(N2CCCC2)CC1, which IC50 [1] is on record?
A: 0.13 µM

Q: For c1ccc(CNc2nccc(-c3cc4ccccc4s3)n2)cc1, which residual activity [3] is on record?
A: 100%

Q: For Clc1ccccc1Nc1nccc(-c2cc3ccccc3s2)n1, which residual activity [3] is on record?
A: 100%

Q: With CS(=O)(=O)CCCNC(=O)c1ccc(Nc2nccc(-c3cc4ccccc4s3)n2)cc1 as the compound, how does the IC50 [1] read?
A: 0.215 µM

Q: For CN(C)C1CCN(C(=O)c2ccc(Nc3nccc(-c4cc5ccccc5s4)n3)cc2)CC1, which IC50 [1] is on record?
A: 0.216 µM

Q: For CN(C)CCCNC(=O)c1ccc(Nc2nccc(-c3cc4ccccc4s3)n2)cc1, which IC50 [1] is on record?
A: 0.319 µM

Q: With N#Cc1cnc(Nc2ccc(C(=O)N3CCC(N4CCCC4)CC3)cc2)nc1-c1cc2ccccc2s1 as the compound, how does the EC50 (Plasmodium falciparum [2]) read?
A: 0.322 µM

Q: And the IC50 [1]?
A: 0.077 µM

Q: What about the cell viability remaining (HepG2) of the same compound?
A: 84%

Q: Which EC50 (Plasmodium falciparum [2]) does the source give for c1ccc2sc(-c3ccnc(Nc4ccc(CN5CCC(N6CCCC6)CC5)cc4)n3)cc2c1 here?
A: 0.06 µM

Q: What about the IC50 [1] of the same compound?
A: 0.173 µM

Q: What about the cell viability remaining (HepG2) of the same compound?
A: 97%

Q: Which EC50 (Plasmodium falciparum [2]) does the source give for O=C(c1ccc(Nc2nccc(-c3ccc4ccccc4c3)n2)cc1)N1CCC(N2CCCC2)CC1 here?
A: 0.541 µM

Q: And the IC50 [1]?
A: 0.359 µM

Q: What about the cell viability remaining (HepG2) of the same compound?
A: 82%

Q: For Clc1cccc(Nc2nccc(-c3cc4ccccc4s3)n2)c1, which residual activity [3] is on record?
A: 89%

Q: For O=C(c1ccc(Nc2nccc(-c3nccs3)n2)cc1)N1CCC(N2CCCC2)CC1, which IC50 [1] is on record?
A: 0.182 µM

Q: For O=C(c1ccc(Nc2ncc(C3CC3)c(-c3cc4ccccc4s3)n2)cc1)N1CCC(N2CCCC2)CC1, which EC50 (Plasmodium falciparum [2]) is on record?
A: 0.646 µM

Q: What about the IC50 [1] of the same compound?
A: 0.114 µM

Q: What about the cell viability remaining (HepG2) of the same compound?
A: 55%

Q: Which IC50 [1] does the source give for O=C(c1ccc(Nc2nccc(-c3ccc(CO)s3)n2)cc1)N1CCC(N2CCCC2)CC1 here?
A: 0.563 µM

Q: With Cc1ccc(-c2ccnc(Nc3ccc(C(=O)N4CCC(N5CCCC5)CC4)cc3)n2)s1 as the compound, how does the IC50 [1] read?
A: 0.222 µM

Q: For O=C(c1ccc(Nc2nccc(-c3cc4ccccc4s3)n2)cc1)N1CCNCC1, which IC50 [1] is on record?
A: 0.398 µM

Q: For CCCN(C)C1CCN(C(=O)c2ccc(Nc3nccc(-c4cc5ccccc5s4)n3)cc2)CC1, which IC50 [1] is on record?
A: 0.181 µM

Q: Which IC50 [1] does the source give for CN1CCN(CCCNC(=O)c2ccc(Nc3nccc(-c4cc5ccccc5s4)n3)cc2)CC1 here?
A: 0.153 µM

Q: With c1ccc(Nc2nccc(-c3cc4ccccc4s3)n2)cc1 as the compound, how does the residual activity [3] read?
A: 100%

Q: Which residual activity [3] does the source give for COc1ccccc1Nc1nccc(-c2cc3ccccc3s2)n1 here?
A: 100%

Q: Which results are given for O=C(c1ccc(Nc2nccc(-c3ccc(COCC(F)(F)F)s3)n2)cc1)N1CCC(N2CCCC2)CC1?
A: EC50 (Plasmodium falciparum [2]): 0.81 µM; IC50 [1]: 0.292 µM; cell viability remaining (HepG2): 87%

Q: For Cc1cnc(Nc2ccc(C(=O)N3CCC(N4CCCC4)CC3)cc2)nc1-c1cc2ccccc2s1, which EC50 (Plasmodium falciparum [2]) is on record?
A: 0.76 µM

Q: What about the IC50 [1] of the same compound?
A: 0.045 µM

Q: What about the cell viability remaining (HepG2) of the same compound?
A: 66%

Q: With O=C(NC1CC1)c1ccc(Nc2nccc(-c3cc4ccccc4s3)n2)cc1 as the compound, how does the IC50 [1] read?
A: 0.407 µM

Q: With CC(C)n1cnc2c(NCc3ccccc3)nc(NCCO)nc21 as the compound, how does the IC50 (Plasmodium falciparum [4]) read?
A: 130 µM

Q: For COc1cnc(Nc2ccc(C(=O)N3CCC(N4CCCC4)CC3)cc2)nc1-c1cc2ccccc2s1, which IC50 [1] is on record?
A: 0.294 µM

Q: Which IC50 [1] does the source give for CN1CCN(C(=O)c2ccc(Nc3nccc(-c4cc5ccccc5s4)n3)cc2)CC1 here?
A: 0.339 µM

Q: What does the source list for Clc1ccc(Nc2nccc(-c3cc4ccccc4s3)n2)cc1?
A: residual activity [3]: 89%; residual activity (Plasmodium falciparum [5]): 92%

Q: What does the source list for COC(=O)c1ccc(Nc2nccc(-c3cc4ccccc4s3)n2)cc1?
A: residual activity [3]: 71%; residual activity (Plasmodium falciparum [5]): 78%

Q: With O=C(c1ccc(Nc2nccc(-c3ccc(-c4ccccc4)s3)n2)cc1)N1CCC(N2CCCC2)CC1 as the compound, how does the IC50 [1] read?
A: 0.415 µM

Q: With O=C(c1ccc(Nc2ncc(Br)c(-c3cc4ccccc4s3)n2)cc1)N1CCC(N2CCCC2)CC1 as the compound, how does the EC50 (Plasmodium falciparum [2]) read?
A: 0.3 µM

Q: What about the IC50 [1] of the same compound?
A: 0.057 µM

Q: And the cell viability remaining (HepG2)?
A: 47%

Q: With COc1ccc(Nc2nccc(-c3cc4ccccc4s3)n2)cc1 as the compound, how does the residual activity [3] read?
A: 97%

Q: And the residual activity (Plasmodium falciparum [5])?
A: 88%

Q: Which IC50 [1] does the source give for O=C(c1ccc(Nc2nccc(-c3ccco3)n2)cc1)N1CCC(N2CCCC2)CC1 here?
A: 0.768 µM

Q: For O=C(O)c1ccc(Nc2nccc(-c3cc4ccccc4s3)n2)cc1, which residual activity [3] is on record?
A: 33%

Q: Which residual activity [3] does the source give for COc1cccc(Nc2nccc(-c3cc4ccccc4s3)n2)c1 here?
A: 97%

Q: For O=C(c1ccc(Nc2nccc(-c3cc4ccccc4s3)n2)cc1)N1CCC(N2CCCCC2)CC1, which IC50 [1] is on record?
A: 0.115 µM

Q: For O=C(c1ccc(Nc2nccc(-c3ccc(Cl)c(Cl)c3)n2)cc1)N1CCC(N2CCCC2)CC1, which IC50 [1] is on record?
A: 0.382 µM

Q: With O=C(NCCCN1CCOCC1)c1ccc(Nc2ncc(Cl)c(-c3ccc(Cl)s3)n2)cc1 as the compound, how does the EC50 (Plasmodium falciparum [2]) read?
A: 1.4 µM

Q: And the IC50 [1]?
A: 0.008 µM

Q: What about the cell viability remaining (HepG2) of the same compound?
A: 65%

Q: With CN1CCC(NC(=O)c2ccc(Nc3nccc(-c4cc5ccccc5s4)n3)cc2)CC1 as the compound, how does the IC50 [1] read?
A: 0.34 µM

Q: With O=C(c1ccc(Nc2nccc(-c3cc4ccccc4o3)n2)cc1)N1CCC(N2CCCC2)CC1 as the compound, how does the IC50 [1] read?
A: 0.317 µM

Q: Which results are given for Cc1ccc(-c2nc(Nc3ccc(C(=O)NCCCN4CCOCC4)cc3)ncc2Cl)s1?
A: EC50 (Plasmodium falciparum [2]): 2.6 µM; IC50 [1]: 0.016 µM; cell viability remaining (HepG2): 54%

Q: With Cc1cnc(Nc2ccc(C(=O)N3CCC(N4CCCC4)CC3)cc2)nc1-c1ccc(Cl)s1 as the compound, how does the EC50 (Plasmodium falciparum [2]) read?
A: 0.576 µM

Q: What about the IC50 [1] of the same compound?
A: 0.014 µM

Q: And the cell viability remaining (HepG2)?
A: 65%

Q: With Cc1ccc(-c2nc(Nc3ccc(C(=O)N4CCC(N5CCCC5)CC4)cc3)ncc2C)s1 as the compound, how does the IC50 [1] read?
A: 0.028 µM

Q: For Cc1cn2c(-c3ccnc(NCC4CC4)n3)c(-c3ccc(F)c(NS(C)(=O)=O)c3)nc2cc1CN(C)C, which IC50 [6] is on record?
A: 0.0021 µM

Q: Which IC50 [1] does the source give for Cc1cnc(Nc2ccc(C(=O)NCCCN3CCOCC3)cc2)nc1-c1ccc(Cl)s1 here?
A: 0.012 µM

Q: For O=C(c1ccc(Nc2nccc(-c3cc4ccccc4s3)n2)cc1)N1CCC(N2CC[C@@H](O)C2)CC1, which IC50 [1] is on record?
A: 0.243 µM

Q: Which IC50 [1] does the source give for O=C(NCCCN1CCOCC1)c1ccc(Nc2nccc(-c3cc4ccccc4s3)n2)cc1 here?
A: 0.156 µM

Q: Which IC50 [1] does the source give for O=C(c1ccc(Nc2nccc(-c3cccs3)n2)cc1)N1CCC(N2CCCC2)CC1 here?
A: 0.236 µM

Q: Which IC50 [1] does the source give for Cn1cc(-c2ccnc(Nc3ccc(C(=O)N4CCC(N5CCCC5)CC4)cc3)n2)cn1 here?
A: 0.645 µM

Q: With O=C(c1ccc(Nc2nccc(-c3cc4ccccc4s3)n2)cc1)N1CCC(N2CCCC2)CC1 as the compound, how does the Kinetic_solubility [7] read?
A: 0.0194 mg/mL

Q: What about the EC50 (Plasmodium falciparum [2]) of the same compound?
A: 0.28 µM

Q: And the IC50 [1]?
A: 0.46 µM

Q: And the cell viability remaining (HepG2)?
A: 103%

Q: What does the source list for O=C(c1ccc(Nc2ncc(Cl)c(-c3ccc(Cl)s3)n2)cc1)N1CCC(N2CCCC2)CC1?
A: EC50 (Plasmodium falciparum [2]): 0.552 µM; IC50 [1]: 0.011 µM; cell viability remaining (HepG2): 34%

Q: Which IC50 [1] does the source give for O=C(c1ccc(Nc2nccc(-c3ccccc3)n2)cc1)N1CCC(N2CCCC2)CC1 here?
A: 0.329 µM
